Source: ChEMBL document CHEMBL4118248, “Small Molecule Proprotein Convertase Subtilisin/Kexin Type 9 (PCSK9) Inhibitors: Hit to Lead Optimization of Systemic Agents” (J Med Chem, 2018)
The source made the active and inactive calls. No cut-off for these calls is given here.

Tests used:
[1] = test system: Bone marrow cell; assay: Cytotoxicity against rat bone marrow cells assessed as reduction in cell viability after 72 hrs by CellTiter-Glo assay; type: cell-based
[2] = Total Cmax in Crl:CD(SD) rat at 50 mg/kg/day, po daily via gavage for 14 days measured on day 14 post last dose up to 24 hrs; type: ADME, organism-based; parameters: dose 50 mg/kg/day, route oral; conditions: in vivo
[3] = Intrinsic clearance in human liver microsomes; type: ADME, microsome; conditions: read-out: CLH
[4] = Selectivity index, ratio of IC50 for cytotoxicity against rat bone marrow cells to IC50 for 80S ribosome in human HuH7 cells harboring pCMV-truncated human PCSK9 (1 to 152 residues)-proLuc; type: toxicity, cell-based; conditions: read-out: Ratio IC50
[5] = Total plasma concentration in Crl:CD(SD) rat at 50 mg/kg/day, po daily via gavage for 14 days measured on day 14 post last dose up to 24 hrs; type: ADME, organism-based; conditions: in vivo
[6] = target: T1, CYP1A2 (Homo sapiens, UniProt P05177); assay: Inhibition of CYP1A2 (unknown origin) at 3 uM relative to control; type: ADME
T1 sequence (P05177 whole entry): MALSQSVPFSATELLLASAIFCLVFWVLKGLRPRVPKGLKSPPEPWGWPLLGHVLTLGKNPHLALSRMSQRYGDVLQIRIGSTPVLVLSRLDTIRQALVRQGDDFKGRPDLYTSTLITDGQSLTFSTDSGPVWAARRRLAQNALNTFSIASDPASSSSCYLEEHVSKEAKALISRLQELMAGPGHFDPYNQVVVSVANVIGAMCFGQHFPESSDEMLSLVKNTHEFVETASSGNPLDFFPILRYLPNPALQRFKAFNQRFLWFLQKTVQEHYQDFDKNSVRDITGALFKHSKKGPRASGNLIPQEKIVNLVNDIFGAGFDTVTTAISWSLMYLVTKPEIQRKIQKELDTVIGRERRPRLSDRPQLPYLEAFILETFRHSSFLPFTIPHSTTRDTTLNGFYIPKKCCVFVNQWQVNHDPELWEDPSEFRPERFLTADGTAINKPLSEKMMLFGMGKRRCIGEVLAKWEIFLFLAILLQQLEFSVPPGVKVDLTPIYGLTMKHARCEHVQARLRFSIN
Summary of the method: (§1)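 Inhibition of CYP1A2, 2D6, 2C9 and 3A4 reported as IC50, or as percent inhibition at 3 µM.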

[7] = target: CYP3A4 (Homo sapiens, UniProt P08684); assay: Inhibition of CYP3A4 (unknown origin) at 3 uM relative to control; type: ADME; summary of the method: as §1
[8] = test system: Ribosome; assay: Binding affinity to 80S ribosome in rat IEC-6 cells assessed as induction of changes in Ndc80 nascent chain expression at 4 uM by ribosome profiling method; type: cell-based
Summary of the method: (§2)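 Rat IEC-6 cells exposed 1 h to 4 µM compound or vehicle, followed by ribosome profiling. Cumulative read fractions along annotated protein regions compared with vehicle. RPKM taken from reads 3' of the Dmax position when the Dmax Z-score is >2.0, otherwise 3' of codon 50.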

[9] = Intrinsic clearance in rat liver microsomes; type: ADME, microsome; conditions: read-out: CLH
[10] = test system: Rattus norvegicus; assay: Toxicity in Crl:CD(SD) rat at 50 mg/kg/day, po daily via gavage for 14 days; type: organism-based; conditions: in vivo, 336 h
[11] = Fraction unbound in rat plasma; type: ADME, cell-free
Summary of the method: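 Unbound fraction measured in rat plasma.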

[12] = test system: Rattus norvegicus; assay: Toxicity in Crl:CD(SD) rat assessed as single cell necrosis in crypt cells in ileum at 50 mg/kg/day, po daily via gavage for 14 days measured on day 15 post last dose; type: organism-based; conditions: in vivo, 336 h
[13] = Permeability from basolateral to apical side in MDCK cells harboring MDR1; type: ADME, cell-based, Canis lupus familiaris; conditions: dog, read-out: permeability
Summary of the method: (§3)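 Bidirectional permeability across MDR1-transfected MDCK monolayers, apical-to-basolateral and basolateral-to-apical; Papp reported in 10^-6 cm/s.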

[14] = target: 80S Ribosome; assay: Binding affinity of [3H]PF-06446846 to human 80S ribosome
[15] = Cytotoxicity against human CD34-positive hematopoietic progenitor cells assessed as reduction in cell viability after 72 hrs by CellTiter-Glo assay; type: cell-based
[16] = target: CYP2C9 (Homo sapiens, UniProt P11712); assay: Inhibition of CYP2C9 (unknown origin) at 3 uM relative to control; type: ADME; summary of the method: as §1
[17] = test system: Mus musculus; assay: Inhibition of PCSK9 secretion in plasma of humanized PCSK9 C57BL6J mouse assessed as free plasma concentration required to show effect at 30 to 100 mg/kg, po via gavage measured up to 24 hrs by ELISA; type: functional
Summary of the method: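 Humanized PCSK9 mice given a single oral dose of 30 or 100 mg/kg, with vehicle group. Plasma PCSK9 followed over 0-24 h and normalized to t = 0. Free effective concentration derived from the whole time course with an indirect-effect PK/PD model.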

[18] = target: T2, Voltage-gated inwardly rectifying potassium channel KCNH2 (Homo sapiens, UniProt Q12809); assay: Inhibition of human ERG by patch clamp method
[19] = test system: Ribosome; assay: Binding affinity to 80S ribosome in rat IEC-6 cells assessed as induction of changes in Cox15 nascent chain expression at 4 uM by ribosome profiling method; type: cell-based; summary of the method: as §2
[20] = target: T2, Voltage-gated inwardly rectifying potassium channel KCNH2; assay: Inhibition of dofetilide binding to human ERG by fluorescence polarization assay
[21] = Lipophilicity, log D of the compound by shake flask method; type: physicochemical; conditions: octanol/water
Summary of the method: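 LogD measured by the shake-flask method.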

[22] = target: CYP2D6 (Homo sapiens, UniProt P10635); assay: Inhibition of CYP2D6 (unknown origin) at 3 uM relative to control; type: ADME; summary of the method: as §1
[23] = Permeability from apical to basolateral side in MDCK cells harboring MDR1; type: ADME, cell-based, Canis lupus familiaris; conditions: dog, read-out: permeability; summary of the method: as §3
[24] = test system: IEC-6; assay: Cytotoxicity against rat IEC-6 cells assessed as reduction in cell viability after 3 days by CellTiter-Glo assay; type: cell-based; conditions: IEC-6, 72 h
Summary of the method: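 Rat intestinal epithelial IEC-6 cells; viability read by CellTiter-Glo ATP luminescence.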

[25] = test system: Rattus norvegicus; assay: Toxicity in Crl:CD(SD) rat at 50 mg/kg/day, po daily via gavage for 14 days measured on day 15 post last dose; type: organism-based; conditions: in vivo, 336 h
Summary of the method: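 Male rats, 5 per group, given vehicle or test compound at 50 mg/kg by daily oral gavage for 14 days. Mortality, clinical signs and hematology were monitored throughout. Toxicokinetics were sampled at 1, 3, 6 and 24 h post-dose on day 14. Necropsy was on day 15, with microscopic evaluation of bone marrow, ileum, duodenum, jejunum and liver.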

[26] = Apparent permeability in RRCK cells; type: ADME, cell-based, Canis lupus familiaris, MDCKII-LE; conditions: dog, MDCK
Summary of the method: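 Passive permeability measured in RRCK cells, a modified Madin-Darby canine kidney line; Papp reported in 10^-6 cm/s.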

[27] = target: 80S Ribosome; assay: Binding affinity to 80S ribosome in human HuH7 cells assessed as inhibition of PCSK9 mRNA translation after overnight incubation by ELISA; type: cell-based; conditions: huh-7
Summary of the method: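 Huh7 cells kept in high-glucose DMEM, 10% BSA-free FBS, 2 mM L-glutamine, pen/strep at 37 °C, 5% CO2. Plated 7,500/well with compound or vehicle and incubated overnight (16-20 h). Secreted PCSK9 in the medium read by AlphaLISA: two antibodies to different mature-PCSK9 epitopes, biotinylated antibody 3 nM final, acceptor beads 10 µg/mL, 0.5 h rt; streptavidin donor beads 40 µg/mL, 1 h rt.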

[28] = test system: Rattus norvegicus; assay: Toxicity in Crl:CD(SD) rat assessed as discolored/mottled liver at 50 mg/kg/day, po daily via gavage for 14 days measured on day 15 post last dose; type: organism-based; conditions: in vivo, 336 h
Summary of the method: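 Male rats, 5 per group, given vehicle or compound at 50 mg/kg/day by oral gavage for 14 days. Mortality, clinical signs and hematology monitored throughout. Necropsy on day 15 with microscopy of bone marrow, ileum, duodenum, jejunum and liver. Toxicokinetics at 1, 3, 6 and 24 h post-dose on day 14.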

[29] = target: 80S Ribosome; assay: Binding affinity to 80S ribosome in human HuH7 cells harboring pCMV-truncated human PCSK9 (1 to 152 residues)-proLuc assessed as inhibition of PCSK9 mRNA translation after overnight incubation by luciferase reporter gene assay; type: cell-based; conditions: huh-7
Summary of the method: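 Huh7 cells stably carry human PCSK9 prodomain (aa 1-152) fused to firefly luciferase (aa 2-550) in pcDNA3.1, kept under 900 µg/mL Geneticin. Plated 10,000/well in phenol red-free DMEM/10% FBS and left 4 h, then compound added (top final 20 µM, 0.5% DMSO). Incubated overnight at 37 °C, luminescence read with SteadyGlo.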

[30] = test system: Rattus norvegicus; assay: Toxicity in Crl:CD(SD) rat assessed as mortality at >= 150 mg/kg/day, po daily via gavage for 14 days measured on day 15 post last dose; type: organism-based; conditions: in vivo, 336 h
[31] = test system: Rattus norvegicus; assay: Toxicity in Crl:CD(SD) rat assessed as mortality at 500 mg/kg/day, po daily via gavage for 14 days; type: organism-based; conditions: in vivo, 336 h
Summary of the method: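 Rats dosed orally at 50, 150 and 500 mg/kg/day for 14 days; crypt epithelium of duodenum/jejunum examined histologically and mortality recorded.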

T2 sequence (Q12809 whole entry): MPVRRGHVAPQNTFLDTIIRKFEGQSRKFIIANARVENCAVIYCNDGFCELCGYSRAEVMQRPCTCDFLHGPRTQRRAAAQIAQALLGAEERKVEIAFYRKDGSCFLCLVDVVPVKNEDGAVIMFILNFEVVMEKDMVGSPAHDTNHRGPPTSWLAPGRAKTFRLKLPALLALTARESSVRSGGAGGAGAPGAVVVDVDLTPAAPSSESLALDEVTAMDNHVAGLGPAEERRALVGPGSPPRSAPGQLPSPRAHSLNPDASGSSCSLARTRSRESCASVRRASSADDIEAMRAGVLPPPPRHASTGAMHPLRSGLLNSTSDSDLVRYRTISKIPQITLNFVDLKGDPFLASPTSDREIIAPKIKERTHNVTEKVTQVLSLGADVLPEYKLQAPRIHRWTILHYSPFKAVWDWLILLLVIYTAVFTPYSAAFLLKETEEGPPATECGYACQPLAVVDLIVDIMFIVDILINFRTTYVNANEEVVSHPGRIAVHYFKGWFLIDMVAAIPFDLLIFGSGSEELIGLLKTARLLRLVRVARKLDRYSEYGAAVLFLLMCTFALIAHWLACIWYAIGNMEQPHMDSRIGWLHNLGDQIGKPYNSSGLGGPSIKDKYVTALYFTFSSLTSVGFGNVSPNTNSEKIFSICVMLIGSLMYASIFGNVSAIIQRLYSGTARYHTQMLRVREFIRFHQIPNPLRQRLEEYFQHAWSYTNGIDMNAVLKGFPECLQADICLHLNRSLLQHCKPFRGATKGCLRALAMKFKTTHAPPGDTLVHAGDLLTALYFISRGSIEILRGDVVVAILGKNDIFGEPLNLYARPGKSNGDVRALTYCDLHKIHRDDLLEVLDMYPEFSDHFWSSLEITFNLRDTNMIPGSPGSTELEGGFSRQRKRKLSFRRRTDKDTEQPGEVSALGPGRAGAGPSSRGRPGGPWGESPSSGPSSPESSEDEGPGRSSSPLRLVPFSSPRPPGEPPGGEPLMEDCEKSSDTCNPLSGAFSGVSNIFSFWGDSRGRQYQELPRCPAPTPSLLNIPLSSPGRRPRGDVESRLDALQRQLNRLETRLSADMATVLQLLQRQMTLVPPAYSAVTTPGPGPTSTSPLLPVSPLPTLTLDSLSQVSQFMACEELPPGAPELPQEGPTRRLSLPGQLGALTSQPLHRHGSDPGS
Sequence of CYP3A4 (P08684 whole entry): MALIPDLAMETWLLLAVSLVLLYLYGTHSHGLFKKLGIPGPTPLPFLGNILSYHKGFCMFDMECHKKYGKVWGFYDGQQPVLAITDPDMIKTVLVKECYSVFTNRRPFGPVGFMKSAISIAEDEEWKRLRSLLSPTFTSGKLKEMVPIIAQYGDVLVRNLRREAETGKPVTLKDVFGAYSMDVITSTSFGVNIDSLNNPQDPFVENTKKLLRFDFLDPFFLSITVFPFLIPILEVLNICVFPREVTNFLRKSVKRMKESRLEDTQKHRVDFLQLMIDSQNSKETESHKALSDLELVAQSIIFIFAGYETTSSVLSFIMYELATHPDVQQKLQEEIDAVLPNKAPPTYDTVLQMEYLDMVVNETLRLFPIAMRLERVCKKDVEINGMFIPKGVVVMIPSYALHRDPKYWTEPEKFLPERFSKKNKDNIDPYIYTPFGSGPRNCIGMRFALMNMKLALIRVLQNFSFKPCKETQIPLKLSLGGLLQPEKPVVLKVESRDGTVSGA
Sequence of CYP2C9 (P11712 whole entry): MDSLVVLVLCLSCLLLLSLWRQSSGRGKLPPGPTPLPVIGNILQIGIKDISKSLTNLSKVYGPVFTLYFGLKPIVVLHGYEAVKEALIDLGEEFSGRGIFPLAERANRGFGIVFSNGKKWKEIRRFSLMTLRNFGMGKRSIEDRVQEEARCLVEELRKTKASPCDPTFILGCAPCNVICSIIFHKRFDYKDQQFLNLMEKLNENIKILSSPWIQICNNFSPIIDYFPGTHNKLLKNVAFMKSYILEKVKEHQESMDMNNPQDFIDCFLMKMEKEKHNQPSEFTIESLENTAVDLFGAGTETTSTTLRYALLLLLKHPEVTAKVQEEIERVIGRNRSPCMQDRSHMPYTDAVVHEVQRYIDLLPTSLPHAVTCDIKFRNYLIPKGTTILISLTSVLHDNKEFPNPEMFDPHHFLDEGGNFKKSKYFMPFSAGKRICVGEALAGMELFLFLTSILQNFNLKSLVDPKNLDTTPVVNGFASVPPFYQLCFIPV
Sequence of CYP2D6 (P10635 whole entry): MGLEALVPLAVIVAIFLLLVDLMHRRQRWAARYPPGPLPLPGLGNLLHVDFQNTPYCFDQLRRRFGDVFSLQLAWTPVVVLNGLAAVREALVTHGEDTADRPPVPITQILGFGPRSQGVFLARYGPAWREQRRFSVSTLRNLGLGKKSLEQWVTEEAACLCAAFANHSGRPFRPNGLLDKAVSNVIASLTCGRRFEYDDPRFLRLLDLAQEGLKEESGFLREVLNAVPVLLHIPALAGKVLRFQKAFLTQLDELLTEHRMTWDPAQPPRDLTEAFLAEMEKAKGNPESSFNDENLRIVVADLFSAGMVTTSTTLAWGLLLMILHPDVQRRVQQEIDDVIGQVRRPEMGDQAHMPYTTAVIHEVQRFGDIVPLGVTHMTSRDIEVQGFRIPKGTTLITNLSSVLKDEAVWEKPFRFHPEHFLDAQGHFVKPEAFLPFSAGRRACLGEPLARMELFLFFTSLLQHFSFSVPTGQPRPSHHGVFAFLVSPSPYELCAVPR

## Cc1cnc2c(c1)nnn2-c1ccc(C(=O)N(c2ncccc2Cl)[C@@H]2CCCNC2)nc1
[1]
  IC50: 20 to 65 µM
[2]
  Cmax: 9660 ng/mL
[3]
  microsomal CLint: 9.3 µL/min/mg
[4]
  selectivity ratio: > 30
[5]
  concentration: 15.9 µM
[6]
  inhibition at 3 µM: < 13%
[7]
  inhibition at 3 µM: < 13%
[8]
  Activity: Active
[9]
  microsomal CLint: 15.1 µL/min/mg
[10]
  NOAEL: 4.231 µM
[11]
  fraction unbound: 0.24
[12]
  Activity: Non-Toxic
[13]
  Papp B→A: 19.9 ×10⁻⁶ cm/s
[14]
  Ki: 63 µM
[15]
  IC50: > 20 µM
[16]
  inhibition at 3 µM: < 13%
[17]
  Cp(f): 175 nM
[18]
  IC50: 3.6 µM
[19]
  Activity: Active
[20]
  Ki: 5.9 µM
[21]
  logD: 0.7
[22]
  inhibition at 3 µM: < 13%
[23]
  Papp A→B: 1.3 ×10⁻⁶ cm/s
[24]
  IC50: > 20 µM
[25]
  Activity: Non-Toxic
[26]
  Papp: 6.2 ×10⁻⁶ cm/s
[27]
  IC50: 1.37 µM
[28]
  Activity: Toxic
[29]
  IC50: 0.85 µM
[30]
  Activity: Toxic
[31]
  Activity: Toxic
